Measurements: ChEMBL document CHEMBL1148687, “Identification of a novel 4-aminomethylpiperidine class of M3 muscarinic receptor antagonists and structural insight into their M3 selectivity” (J Med Chem, 2006)

Key:
[1] = biological target: T1, Muscarinic acetylcholine receptor M1 (Homo sapiens, UniProt P11229); assay: Inhibition of [3H]NMS binding to human cloned M1 receptor expressed in CHO cells; type: cell-based
T1 sequence (P11229 whole entry): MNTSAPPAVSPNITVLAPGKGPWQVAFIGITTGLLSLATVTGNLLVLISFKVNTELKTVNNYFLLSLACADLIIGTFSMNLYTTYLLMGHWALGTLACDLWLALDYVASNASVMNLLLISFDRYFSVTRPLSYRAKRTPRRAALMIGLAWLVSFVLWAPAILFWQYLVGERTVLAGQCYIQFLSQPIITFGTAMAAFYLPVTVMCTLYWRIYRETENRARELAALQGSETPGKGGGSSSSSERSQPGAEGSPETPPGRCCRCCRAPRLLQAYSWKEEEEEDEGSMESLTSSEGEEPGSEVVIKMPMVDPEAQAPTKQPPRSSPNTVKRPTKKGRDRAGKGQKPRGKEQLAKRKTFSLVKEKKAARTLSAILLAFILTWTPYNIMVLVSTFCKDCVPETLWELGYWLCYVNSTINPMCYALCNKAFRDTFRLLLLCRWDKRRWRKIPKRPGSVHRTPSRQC
Procedure, shortened: (§1)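 Competition against specific [3H]-NMS binding on membranes of CHO cells expressing cloned human receptor subtypes. Assay buffer 50 mM Tris-HCl, 10 mM MgCl2, 1 mM EDTA, pH 7.4, highest final concentration 10 µM.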

[2] = biological target: T2, Muscarinic acetylcholine receptor M5 (Homo sapiens, UniProt P08912); assay: Inhibition of [3H]NMS binding to human cloned M5 receptor expressed in CHO cells; type: cell-based; procedure, shortened: as §1
T2 sequence (P08912 whole entry): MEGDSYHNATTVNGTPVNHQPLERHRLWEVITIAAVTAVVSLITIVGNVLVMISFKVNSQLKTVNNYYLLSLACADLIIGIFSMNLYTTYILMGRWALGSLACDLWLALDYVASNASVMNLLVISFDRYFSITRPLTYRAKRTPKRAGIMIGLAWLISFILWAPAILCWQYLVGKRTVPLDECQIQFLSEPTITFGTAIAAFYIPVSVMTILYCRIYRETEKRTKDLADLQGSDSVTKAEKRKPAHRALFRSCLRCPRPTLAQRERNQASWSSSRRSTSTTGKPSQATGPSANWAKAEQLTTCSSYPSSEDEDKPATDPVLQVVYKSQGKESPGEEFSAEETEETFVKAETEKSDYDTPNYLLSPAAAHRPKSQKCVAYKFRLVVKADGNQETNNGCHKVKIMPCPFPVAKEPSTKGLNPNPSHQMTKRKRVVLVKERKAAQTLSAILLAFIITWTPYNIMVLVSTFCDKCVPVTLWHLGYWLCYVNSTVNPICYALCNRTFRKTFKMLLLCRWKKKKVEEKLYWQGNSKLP

[3] = biological target: Muscarinic acetylcholine receptor M3 (Rattus norvegicus, UniProt P08483); assay: (§2) Antagonist activity at M3 receptor assessed as inhibition of carbachol-induced contraction of rat trachea; type: functional; settings: read-out: pA2 (converted)
Procedure, shortened: (§3)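 Contraction of isolated rat trachea evoked by carbachol, antagonist given at several doses. Four experiments per dose, reported as mean ± SEM. Schild regression analysis applied to the data.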

[4] = biological target: Muscarinic acetylcholine receptor M3 (Rattus norvegicus) (UniProt P08483); assay: as §2; type: functional; procedure, shortened: as §3
[5] = biological target: T3, Muscarinic acetylcholine receptor M4 (Homo sapiens, UniProt P08173); assay: Inhibition of [3H]NMS binding to human cloned M4 receptor expressed in CHO cells; type: cell-based; procedure, shortened: as §1
T3 sequence (P08173 whole entry): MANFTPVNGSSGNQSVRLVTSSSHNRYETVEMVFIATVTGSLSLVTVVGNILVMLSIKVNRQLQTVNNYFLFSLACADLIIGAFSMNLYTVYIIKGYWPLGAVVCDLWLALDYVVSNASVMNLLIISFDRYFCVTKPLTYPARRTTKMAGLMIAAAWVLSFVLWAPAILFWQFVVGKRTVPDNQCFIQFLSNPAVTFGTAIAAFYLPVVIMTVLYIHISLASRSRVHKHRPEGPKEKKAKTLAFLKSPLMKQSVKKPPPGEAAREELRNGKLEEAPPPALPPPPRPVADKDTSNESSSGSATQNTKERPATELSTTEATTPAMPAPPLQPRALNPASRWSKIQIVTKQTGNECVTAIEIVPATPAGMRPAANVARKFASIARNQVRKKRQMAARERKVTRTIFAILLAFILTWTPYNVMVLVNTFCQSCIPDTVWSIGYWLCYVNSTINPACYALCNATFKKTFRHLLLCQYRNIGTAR

[6] = biological target: T4, Muscarinic acetylcholine receptor M3 (Homo sapiens, UniProt P20309); assay: Inhibition of [3H]NMS binding to human cloned M3 receptor expressed in CHO cells; type: cell-based; procedure, shortened: as §1
Target sequence in this assay (P20309 whole entry): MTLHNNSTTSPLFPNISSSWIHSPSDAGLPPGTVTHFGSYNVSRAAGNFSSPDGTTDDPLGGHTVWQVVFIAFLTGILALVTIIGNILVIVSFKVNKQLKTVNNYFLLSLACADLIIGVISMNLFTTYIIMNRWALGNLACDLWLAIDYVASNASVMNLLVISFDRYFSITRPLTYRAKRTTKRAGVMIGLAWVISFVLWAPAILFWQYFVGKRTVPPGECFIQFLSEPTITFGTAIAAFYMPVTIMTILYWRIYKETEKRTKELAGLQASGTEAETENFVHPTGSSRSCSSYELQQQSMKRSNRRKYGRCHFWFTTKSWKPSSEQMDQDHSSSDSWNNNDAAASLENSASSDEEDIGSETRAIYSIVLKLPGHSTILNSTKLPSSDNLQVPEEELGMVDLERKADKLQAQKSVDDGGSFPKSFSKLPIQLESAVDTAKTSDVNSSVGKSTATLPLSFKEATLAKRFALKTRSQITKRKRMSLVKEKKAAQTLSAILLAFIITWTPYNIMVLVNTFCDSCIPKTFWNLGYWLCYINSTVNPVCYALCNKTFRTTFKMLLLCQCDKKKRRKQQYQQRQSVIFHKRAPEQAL

[7] = biological target: T5, Muscarinic acetylcholine receptor M2 (Rattus norvegicus, UniProt P10980); assay: Antagonist activity at M2 receptor assessed as inhibition of carbachol-induced bradycardia in rat atria; type: functional; settings: read-out: pA2 (converted)
T5 sequence (P10980 whole entry): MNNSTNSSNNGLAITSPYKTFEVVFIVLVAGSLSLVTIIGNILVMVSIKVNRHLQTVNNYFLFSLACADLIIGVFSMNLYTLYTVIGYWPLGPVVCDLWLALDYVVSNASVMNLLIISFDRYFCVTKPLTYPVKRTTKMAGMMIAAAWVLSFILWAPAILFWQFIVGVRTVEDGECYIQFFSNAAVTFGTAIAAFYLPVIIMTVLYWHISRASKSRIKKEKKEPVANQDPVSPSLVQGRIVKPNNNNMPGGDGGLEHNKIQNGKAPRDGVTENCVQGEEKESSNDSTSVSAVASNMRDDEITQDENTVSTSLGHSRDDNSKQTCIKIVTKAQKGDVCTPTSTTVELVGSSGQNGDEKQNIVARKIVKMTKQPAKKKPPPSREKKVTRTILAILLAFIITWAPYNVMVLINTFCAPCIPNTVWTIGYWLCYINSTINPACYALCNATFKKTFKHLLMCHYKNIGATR
Procedure, shortened: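 Isolated rat right atria, bradycardia evoked by carbachol, antagonist given at several doses. Four experiments per dose, reported as mean ± SEM. Potency obtained by Schild regression analysis.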

[8] = biological target: T4, Muscarinic acetylcholine receptor M3; assay: Inhibition of [3H]NMS binding to human cloned M3 receptor expressed in CHO cells at 1 uM; type: cell-based
Target sequence in this assay (P20309 whole entry, looked up): as the sequence (P20309 whole entry) above

Sequence of Muscarinic acetylcholine receptor M3 (Rattus norvegicus) (P08483 whole entry, looked up): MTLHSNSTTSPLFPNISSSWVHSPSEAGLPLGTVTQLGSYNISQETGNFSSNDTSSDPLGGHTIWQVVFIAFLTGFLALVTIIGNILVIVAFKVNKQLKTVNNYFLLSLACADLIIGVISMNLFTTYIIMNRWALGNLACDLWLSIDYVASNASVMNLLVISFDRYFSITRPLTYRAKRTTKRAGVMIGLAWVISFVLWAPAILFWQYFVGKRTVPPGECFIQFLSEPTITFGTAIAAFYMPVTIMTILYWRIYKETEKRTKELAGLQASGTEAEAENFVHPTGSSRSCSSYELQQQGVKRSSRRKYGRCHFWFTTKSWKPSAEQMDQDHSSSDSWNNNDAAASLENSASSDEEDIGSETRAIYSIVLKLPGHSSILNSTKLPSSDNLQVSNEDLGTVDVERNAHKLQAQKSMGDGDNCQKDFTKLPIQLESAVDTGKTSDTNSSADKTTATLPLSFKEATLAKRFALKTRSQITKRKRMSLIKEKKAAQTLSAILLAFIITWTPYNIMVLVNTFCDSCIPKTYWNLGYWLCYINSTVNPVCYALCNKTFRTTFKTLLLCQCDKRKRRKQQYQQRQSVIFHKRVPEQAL
Sequence of Muscarinic acetylcholine receptor M3 (Rattus norvegicus, UniProt P08483) (P08483 whole entry): as the sequence (P08483 whole entry, looked up) above

SMILES	Ki [1]	Ki [2]	Kb [3]	Activity [4]	Ki [5]	Ki [6]	Kb [7]	inhibition [8]
O=C(NCC1CCNCC1)[C@H]1CCCN1C(=O)[C@@H]1C[C@@H](O)CN1C(=O)CC(c1ccc(F)cc1)(c1ccc(F)cc1)c1ccc(F)cc1	0.17 µM	3.5 µM	0.000224 µM	Dose-dependent effect	0.042 µM	0.0003 µM	0.204 µM	
CN1CCC(CNC(=O)[C@H]2CCCN2C(=O)[C@@H]2C[C@@H](O)CN2C(=O)CC(c2ccc(F)cc2)(c2ccc(F)cc2)c2ccc(F)cc2)CC1	0.27 µM	1.6 µM			0.041 µM	0.00051 µM		
O=C(NCC1CCNCC1)[C@H]1CCCN1C(=O)[C@@H]1C[C@@H](O)CN1C(=O)CC(c1ccccc1)(c1ccccc1)c1ccccc1	1.8 µM	> 5.1 µM			0.48 µM	0.0042 µM		
O=C(NCC1CCNCC1)[C@H]1CCCN1C(=O)[C@@H]1C[C@@H](O)CN1C(=O)CC(c1ccc(Cl)cc1)(c1ccc(Cl)cc1)c1ccc(Cl)cc1	0.093 µM	2.5 µM			0.053 µM	0.00039 µM		
O=C(NCCC1CCNCC1)[C@H]1CCCN1C(=O)[C@@H]1C[C@@H](O)CN1C(=O)CC(c1ccc(F)cc1)(c1ccc(F)cc1)c1ccc(F)cc1	0.3 µM	1.7 µM			0.029 µM	0.00048 µM		
O=C(NCCC1CCNCC1)[C@H]1CCCN1C(=O)[C@@H]1C[C@@H](O)CN1C(=O)CC(c1ccccc1)(c1ccccc1)c1ccccc1	2 µM	> 5.1 µM			0.15 µM	0.0028 µM		
O=C(NC[C@H]1CCCNC1)[C@H]1CCCN1C(=O)[C@@H]1CCCN1C(=O)CC(c1ccccc1)(c1ccccc1)c1ccccc1	> 2.5 µM	> 5 µM			> 1.7 µM	0.099 µM		74%
